Source: ChEMBL document CHEMBL4004809, “Dibenzofurans and Pseudodepsidones from the Lichen Stereocaulon paschale Collected in Northern Quebec” (2017)
Values after ≈ are worked out from the molar mass of the structure shown. Active and inactive are the calls of the source. The calls are words filed in the database; no cut-off is given here.

Key:
Type in all cases: functional
Streptococcus mutans [1] = test: Antibacterial activity against Streptococcus mutans ATCC 25175 after 24 hrs; details: ATCC 25175, 24 h
Outline: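 S. mutans grown aerobically at 37 °C in Todd-Hewitt broth with 0.001% hemin and 0.0001% vitamin K. Overnight culture diluted to OD660 0.2 and mixed 1:1 with serial compound dilutions (80 to 5 μM). Vehicle-only and penicillin G controls included. MIC = lowest concentration with complete growth inhibition after 24 h. Triplicate.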

Candida albicans = test: Antifungal activity against Candida albicans ATCC 28366 assessed as growth inhibition at 80 uM after 24 hrs
Outline: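 C. albicans cultured aerobically at 37 °C in yeast nitrogen base with 0.5% glucose. Overnight culture diluted to OD660 0.2 and added 1:1 to compound dilutions, top level 80 μM. Vehicle-only and nystatin controls included. Growth inhibition scored after 24 h. Triplicate.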

Porphyromonas gingivalis [2] = test: Antibacterial activity against Porphyromonas gingivalis ATCC 33277 after 24 hrs; details: ATCC 33277, 24 h
Outline: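 P. gingivalis grown anaerobically (N2-H2-CO2 80:10:10) at 37 °C in Todd-Hewitt broth with 0.001% hemin and 0.0001% vitamin K. Overnight culture diluted to OD660 0.2 and added 1:1 to serial dilutions of compound (80 to 5 μM). Vehicle-only and penicillin G controls. After 24 h, MIC taken as lowest concentration giving complete growth inhibition. Triplicate.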

Streptococcus mutans [3] = test: Bactericidal activity against Streptococcus mutans ATCC 25175 after 24 hrs; details: ATCC 25175, 24 h
Outline: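 MBC for S. mutans was run after the aerobic 37 °C THBHK microdilution (80 to 5 μM, 24 h). 10 μL aliquots from wells lacking visible growth were plated on solid medium to find the minimal bactericidal concentration. Penicillin G served as reference. Triplicate.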

Porphyromonas gingivalis [4] = test: Bactericidal activity against Porphyromonas gingivalis ATCC 33277 after 24 hrs; details: ATCC 33277, 24 h
Outline: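 For MBC, P. gingivalis was run as in the anaerobic broth MIC set-up (THBHK, 37 °C, 24 h, 80 to 5 μM). 10 μL from wells without visible growth was spread on solid medium. MBC was read from these subcultures. Penicillin G served as reference. Triplicate.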

Compound | MIC (Streptococcus mutans [1]) | growth inhibition (GI) (Candida albicans) | MIC (Porphyromonas gingivalis [2]) | MBC (Streptococcus mutans [3]) | MBC (Porphyromonas gingivalis [4])
CCCCCc1cc(O)cc(O)c1Oc1cc(OC)cc2c1C(=O)OC2(CCCC)OC (centres undefined) | 80 µM (≈ 35.6 µg/mL) | inactive | 80 µM (≈ 35.6 µg/mL) | 80 µM (≈ 35.6 µg/mL) | 80 µM (≈ 35.6 µg/mL)
COC(=O)c1c(C)cc(O)c(C)c1O [ATRARIC ACID] | > 80 µM | inactive | > 80 µM | > 80 µM | > 80 µM
CCCCCc1cc(O)cc(O)c1Oc1cc(OC)cc2c1C(=O)OC2(O)CCCC (centres undefined) [SAKISACAULON A] | 80 µM (≈ 34.4 µg/mL) | inactive | > 80 µM | 80 µM (≈ 34.4 µg/mL) | > 80 µM
CCCCCc1cc(O)cc(O)c1Oc1cc(OC)cc(C(=O)CCCC)c1C(=O)OC | 80 µM (≈ 35.6 µg/mL) | inactive | 80 µM (≈ 35.6 µg/mL) | > 80 µM | 80 µM (≈ 35.6 µg/mL)
Cc1cc(O)cc2oc3cc(O)cc(CO)c3c12 | > 80 µM | inactive | > 80 µM | > 80 µM | > 80 µM
CC1(C)S[C@@H]2[C@H](NC(=O)Cc3ccccc3)C(=O)N2[C@H]1C(=O)O [PENICILLIN G] | 0.15 µM (≈ 0.0502 µg/mL) | – | 0.29 µM (≈ 0.097 µg/mL) | 4.7 µM (≈ 1.57 µg/mL) | 2.3 µM (≈ 0.769 µg/mL)
Cc1c(C(=O)O)c(O)cc2oc3cc(O)cc(C(=O)O)c3c12 | > 80 µM | inactive | > 80 µM | > 80 µM | > 80 µM
CCC/C=C1\OC(=O)c2c(Oc3c(O)cc(O)cc3CCCCC)cc(OC)cc21 | 10 µM (≈ 4.12 µg/mL) | inactive | 20 µM (≈ 8.25 µg/mL) | 20 µM (≈ 8.25 µg/mL) | 20 µM (≈ 8.25 µg/mL)
CCCCCc1c(Oc2cc(OC)cc(C(=O)CCCC)c2C(=O)OC)c(O)cc(O)c1C(=O)O | 80 µM (≈ 39.1 µg/mL) | inactive | 40 µM (≈ 19.5 µg/mL) | > 80 µM | 40 µM (≈ 19.5 µg/mL)
CCCCCc1c2c(cc(O)c1C(=O)O)OC(=O)c1c(cc(OC)cc1C(=O)CCCC)O2 [LOBARIC ACID] | 20 µM (≈ 9.13 µg/mL) | inactive | 80 µM (≈ 36.5 µg/mL) | 80 µM (≈ 36.5 µg/mL) | 80 µM (≈ 36.5 µg/mL)
CCCCCc1c(Oc2cc(OC)cc3c2C(=O)OC3(CCCC)OC)c(O)cc(O)c1C(=O)O (centres undefined) | 80 µM (≈ 39.1 µg/mL) | inactive | 80 µM (≈ 39.1 µg/mL) | 80 µM (≈ 39.1 µg/mL) | 80 µM (≈ 39.1 µg/mL)
COC(=O)c1c(C)cc(O)c(C=O)c1O [METHYL HAEMATOMMATE] | > 80 µM | inactive | > 80 µM | > 80 µM | > 80 µM
Cc1c(C(=O)O)c(O)cc2oc3cc(O)cc(CO)c3c12 | > 80 µM | inactive | > 80 µM | > 80 µM | > 80 µM
